The values below come from ChEMBL document CHEMBL1139268, “Camphor sulfonamide derivatives as novel, potent and selective CXCR3 antagonists” (Bioorg Med Chem Lett, 2009).

The test system of one data set is Rattus norvegicus. The data set is described as follows: Half life in rat at 1.1 mg/kg, iv and 2.0 mg/kg, po. It is filed as ADME, organism-based. Particulars: in vivo.
The target of a further data set is T1, Cytochrome P450 1A2 (Homo sapiens, UniProt P05177).
T1 sequence (P05177 whole entry): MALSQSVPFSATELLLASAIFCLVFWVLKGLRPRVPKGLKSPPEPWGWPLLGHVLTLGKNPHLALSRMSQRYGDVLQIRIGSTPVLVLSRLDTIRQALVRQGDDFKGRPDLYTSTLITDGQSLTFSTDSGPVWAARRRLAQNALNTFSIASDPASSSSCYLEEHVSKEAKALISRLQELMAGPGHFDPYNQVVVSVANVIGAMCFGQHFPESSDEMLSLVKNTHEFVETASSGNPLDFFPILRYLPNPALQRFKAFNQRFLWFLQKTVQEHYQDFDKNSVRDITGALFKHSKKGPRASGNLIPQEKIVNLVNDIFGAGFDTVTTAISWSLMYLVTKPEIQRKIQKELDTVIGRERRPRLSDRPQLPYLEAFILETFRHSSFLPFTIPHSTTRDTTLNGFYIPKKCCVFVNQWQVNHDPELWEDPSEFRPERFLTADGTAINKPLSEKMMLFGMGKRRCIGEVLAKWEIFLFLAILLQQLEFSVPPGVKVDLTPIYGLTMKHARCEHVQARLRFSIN
The data set is described as follows: Inhibition of CYP1A2. It is filed as ADME.

Data set [1] can be described thus: Oral bioavailability in rat at 2.0 mg/kg. It is filed as ADME, organism-based. Particulars: in vivo.
Data set [2] is described as follows: Aqueous solubility of the compound. It is filed as physicochemical. Particulars: buffer.
Data set [3] addresses Voltage-gated inwardly rectifying potassium channel KCNH2 (Homo sapiens, UniProt Q12809). As to the kind of experiment: Binding affinity to human ERG.
Data set [4] can be described thus: Clearance in rat at 1.1 mg/kg, iv and 2.0 mg/kg, po. It is filed as ADME, organism-based. The following applies: in vivo.
In data set [5] the target is T2, Cytochrome P450 3A4 (Homo sapiens, UniProt P08684). The data set is described as follows: Inhibition of CYP3A4 red. The class given is ADME.
T2 sequence (P08684 whole entry): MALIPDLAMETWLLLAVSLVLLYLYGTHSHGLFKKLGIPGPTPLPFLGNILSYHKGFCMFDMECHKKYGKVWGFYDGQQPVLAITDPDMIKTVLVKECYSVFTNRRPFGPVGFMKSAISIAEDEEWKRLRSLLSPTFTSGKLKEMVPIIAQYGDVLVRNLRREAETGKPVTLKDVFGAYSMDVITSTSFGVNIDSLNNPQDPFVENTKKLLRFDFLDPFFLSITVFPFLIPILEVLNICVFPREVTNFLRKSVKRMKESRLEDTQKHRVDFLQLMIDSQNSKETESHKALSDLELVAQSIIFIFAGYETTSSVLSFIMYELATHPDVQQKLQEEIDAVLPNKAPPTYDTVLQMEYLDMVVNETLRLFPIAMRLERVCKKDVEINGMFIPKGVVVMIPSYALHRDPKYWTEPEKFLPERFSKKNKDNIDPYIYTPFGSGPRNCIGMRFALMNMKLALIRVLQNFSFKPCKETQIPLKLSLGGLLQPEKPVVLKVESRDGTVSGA
A short description of data set [6]: Volume of distribution at steady state in rat a 1.1 mg/kg, iv and 2.0 mg/kg, po. The class given is ADME, organism-based. Particulars: in vivo, read-out: Vdss.
For data set [7], the target named is T3, C-X-C chemokine receptor type 3 (Homo sapiens, UniProt P49682).
T3 sequence (P49682 whole entry): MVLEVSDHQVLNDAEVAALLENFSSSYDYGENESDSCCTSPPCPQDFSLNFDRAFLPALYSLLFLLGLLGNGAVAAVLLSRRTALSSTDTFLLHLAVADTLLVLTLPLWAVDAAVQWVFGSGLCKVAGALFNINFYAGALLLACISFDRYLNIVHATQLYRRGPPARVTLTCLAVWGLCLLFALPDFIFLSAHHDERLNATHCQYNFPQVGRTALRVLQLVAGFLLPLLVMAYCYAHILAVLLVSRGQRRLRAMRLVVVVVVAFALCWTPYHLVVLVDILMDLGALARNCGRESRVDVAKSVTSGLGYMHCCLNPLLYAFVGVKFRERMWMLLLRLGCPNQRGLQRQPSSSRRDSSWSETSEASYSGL
As to the kind of experiment: Antagonist activity at human recombinant CXCR3 receptor assessed as human IP10-induced calcium mobilization by FLIPR assay. The class given is functional. The following applies: read-out: pA2 (converted).

Data set [8] addresses T4, C-X-C chemokine receptor type 3 (Mus musculus, UniProt O88410).
T4 sequence (O88410 whole entry): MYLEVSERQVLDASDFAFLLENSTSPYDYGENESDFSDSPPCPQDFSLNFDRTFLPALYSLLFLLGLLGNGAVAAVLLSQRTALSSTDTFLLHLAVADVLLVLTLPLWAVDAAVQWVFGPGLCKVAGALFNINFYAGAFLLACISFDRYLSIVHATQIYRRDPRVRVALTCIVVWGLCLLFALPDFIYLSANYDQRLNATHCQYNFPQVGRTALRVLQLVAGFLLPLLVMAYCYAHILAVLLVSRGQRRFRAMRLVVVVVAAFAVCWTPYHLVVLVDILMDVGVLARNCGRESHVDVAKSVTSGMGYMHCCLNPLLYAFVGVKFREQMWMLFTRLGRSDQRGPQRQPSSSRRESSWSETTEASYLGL
As to the kind of experiment: Antagonist activity at mouse recombinant CXCR3 expressed in human U2OS cells. It is filed as functional, cell-based. In a few lines: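 Human U2OS cells were transiently transduced with a mixture of recombinant BacMam viruses, one expressing murine CXCR3 and one expressing chimeric G-protein Gqi5.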

The nature of data set [9]: Permeability across artificial membrane. Particulars: PAMPA; read-out: permeability. It is filed as ADME. (The PAMPA barrier holds no transporters, so it reflects passive diffusion.)
For data set [10], the target named is T3, C-X-C chemokine receptor type 3. As to the kind of experiment: Antagonist activity at human recombinant CXCR3 receptor expressed in CHO-K1 cells assessed as human IP10-induced calcium flux by FLIPR assay. It is filed as functional, cell-based. In general terms: A change in cytosolic calcium serves as a functional read-out for many receptors and channels.

Data set [11] addresses T2, Cytochrome P450 3A4. As to the kind of experiment: Inhibition of CYP3A4 green. The class given is ADME.
The next data set has as its target Cytochrome P450 2C9 (Homo sapiens, UniProt P11712). The data set is described as follows: Inhibition of CYP2C9. It is filed as ADME.
The next data set has as its target Cytochrome P450 2C19 (Homo sapiens, UniProt P33261). As to the kind of experiment: Inhibition of CYP2C19. It is filed as ADME.
In a further data set the target is Cytochrome P450 2D6 (Homo sapiens, UniProt P10635). The data set is described as follows: Inhibition of CYP2D6. The class given is ADME.
Chain of Cytochrome P450 2D6 (P10635 whole entry): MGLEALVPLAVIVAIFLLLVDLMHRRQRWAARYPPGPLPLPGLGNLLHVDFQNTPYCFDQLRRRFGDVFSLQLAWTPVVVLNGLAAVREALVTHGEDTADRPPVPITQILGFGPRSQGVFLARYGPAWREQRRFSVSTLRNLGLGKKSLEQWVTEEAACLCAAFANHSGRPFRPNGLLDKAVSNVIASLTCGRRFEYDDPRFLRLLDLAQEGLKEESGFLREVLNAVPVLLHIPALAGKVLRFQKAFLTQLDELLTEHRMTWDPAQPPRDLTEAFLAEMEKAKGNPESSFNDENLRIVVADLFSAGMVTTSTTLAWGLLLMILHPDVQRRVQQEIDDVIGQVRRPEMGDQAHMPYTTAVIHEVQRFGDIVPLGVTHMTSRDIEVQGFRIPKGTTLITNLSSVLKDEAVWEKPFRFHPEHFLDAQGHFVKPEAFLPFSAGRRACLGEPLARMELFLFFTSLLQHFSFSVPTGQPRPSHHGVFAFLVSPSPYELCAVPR

Values after ≈ are worked out from the molar mass of the structure shown. Where only a bound is given, the exact number is not on record here.

Chain of Voltage-gated inwardly rectifying potassium channel KCNH2 (Q12809 whole entry): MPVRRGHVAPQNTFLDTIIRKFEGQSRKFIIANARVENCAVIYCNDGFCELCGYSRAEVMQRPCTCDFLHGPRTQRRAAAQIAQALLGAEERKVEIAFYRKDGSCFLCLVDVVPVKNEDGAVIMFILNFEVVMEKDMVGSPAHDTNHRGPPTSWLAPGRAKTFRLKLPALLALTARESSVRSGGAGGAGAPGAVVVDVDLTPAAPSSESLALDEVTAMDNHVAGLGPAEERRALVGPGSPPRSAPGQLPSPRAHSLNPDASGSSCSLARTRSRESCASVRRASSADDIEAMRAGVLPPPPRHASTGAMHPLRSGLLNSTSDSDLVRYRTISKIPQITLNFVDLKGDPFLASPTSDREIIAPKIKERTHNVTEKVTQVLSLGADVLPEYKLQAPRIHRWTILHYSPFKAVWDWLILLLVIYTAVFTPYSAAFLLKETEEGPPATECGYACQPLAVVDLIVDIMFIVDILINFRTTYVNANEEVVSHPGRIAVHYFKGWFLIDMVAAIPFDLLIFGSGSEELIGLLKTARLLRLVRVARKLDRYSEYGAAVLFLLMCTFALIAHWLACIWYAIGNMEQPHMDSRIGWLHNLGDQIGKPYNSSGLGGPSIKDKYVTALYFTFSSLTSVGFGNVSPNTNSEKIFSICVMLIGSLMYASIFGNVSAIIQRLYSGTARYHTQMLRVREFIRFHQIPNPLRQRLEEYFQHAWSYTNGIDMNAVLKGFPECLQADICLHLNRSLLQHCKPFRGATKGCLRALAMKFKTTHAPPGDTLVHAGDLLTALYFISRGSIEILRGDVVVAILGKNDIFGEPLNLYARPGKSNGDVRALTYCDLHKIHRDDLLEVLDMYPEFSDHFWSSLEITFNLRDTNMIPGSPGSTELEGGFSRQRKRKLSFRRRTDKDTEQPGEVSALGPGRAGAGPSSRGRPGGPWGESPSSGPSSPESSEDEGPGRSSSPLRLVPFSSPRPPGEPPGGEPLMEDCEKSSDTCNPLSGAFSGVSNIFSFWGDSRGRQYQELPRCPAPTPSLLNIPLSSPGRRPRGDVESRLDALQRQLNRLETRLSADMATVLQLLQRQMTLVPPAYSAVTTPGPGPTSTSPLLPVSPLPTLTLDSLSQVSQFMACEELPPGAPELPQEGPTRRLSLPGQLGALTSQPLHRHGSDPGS
Chain of Cytochrome P450 2C19 (P33261 whole entry): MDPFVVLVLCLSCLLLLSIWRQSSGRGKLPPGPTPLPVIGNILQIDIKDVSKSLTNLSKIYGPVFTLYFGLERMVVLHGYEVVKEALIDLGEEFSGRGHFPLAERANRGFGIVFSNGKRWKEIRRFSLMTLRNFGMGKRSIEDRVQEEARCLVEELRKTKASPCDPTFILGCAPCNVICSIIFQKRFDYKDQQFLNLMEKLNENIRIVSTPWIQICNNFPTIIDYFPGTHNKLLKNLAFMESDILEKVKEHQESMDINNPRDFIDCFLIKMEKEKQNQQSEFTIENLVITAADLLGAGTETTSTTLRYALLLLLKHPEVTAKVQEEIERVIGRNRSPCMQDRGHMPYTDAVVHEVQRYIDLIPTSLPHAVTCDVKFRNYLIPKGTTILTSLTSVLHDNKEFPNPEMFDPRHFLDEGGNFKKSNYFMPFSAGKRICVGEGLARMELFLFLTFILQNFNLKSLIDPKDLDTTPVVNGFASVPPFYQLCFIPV
Chain of Cytochrome P450 2C9 (P11712 whole entry): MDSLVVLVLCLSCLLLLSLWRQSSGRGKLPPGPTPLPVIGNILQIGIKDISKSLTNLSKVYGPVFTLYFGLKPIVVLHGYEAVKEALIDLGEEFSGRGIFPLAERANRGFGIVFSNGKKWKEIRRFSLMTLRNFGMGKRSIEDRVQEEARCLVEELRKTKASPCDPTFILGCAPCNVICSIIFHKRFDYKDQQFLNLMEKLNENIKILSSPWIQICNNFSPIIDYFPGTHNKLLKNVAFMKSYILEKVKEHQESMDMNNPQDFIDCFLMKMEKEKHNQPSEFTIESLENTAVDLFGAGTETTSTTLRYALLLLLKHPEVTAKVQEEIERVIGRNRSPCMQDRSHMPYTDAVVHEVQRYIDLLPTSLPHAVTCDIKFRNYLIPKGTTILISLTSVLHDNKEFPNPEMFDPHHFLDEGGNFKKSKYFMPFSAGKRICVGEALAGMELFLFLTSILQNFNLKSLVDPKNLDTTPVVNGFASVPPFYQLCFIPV

For orientation: IC50 means the point on the concentration scale where inhibition reaches its midpoint. One may read the bioavailability as dose-corrected exposure relative to a reference, in per cent. The low end stands for little systemic uptake, the high end for much systemic uptake. A word on the solubility: it is the dissolved amount per volume that the medium holds. Lower therefore signals a poorly soluble substance. Turning to `C[C@H]1CN(S(=O)(=O)C[C@]23CC[C@H](CC2=O)C3(C)C)CCN1c1ncc(C(F)(F)F)cc1F`, in the data set with Rattus norvegicus, the t1/2 came to 30 min. Further, the IC50 was 0.16 µM at Cytochrome P450 1A2; > 63 µM in data set [3]; 0.32 µM on Cytochrome P450 3A4 [5]; 0.501 µM in data set [8]; 0.0794 µM in data set [10]. The same molecule came in with a bioavailability in data set [1] of 8%. The molecule also returned a solubility in data set [2] of 4 µg/mL (≈ 8.38 µM). In data set [4], this molecule registered a clearance of 108 mL/min/kg. In addition, the Vd in [6] stood at 2.2 L/kg. The Kb in data set [7] was 0.0251 µM. The Papp in [9] is 35.2 ×10⁻⁶ cm/s.

With `C[C@H]1CN(S(=O)(=O)C[C@]23CC[C@H](C[C@@H]2O)C3(C)C)CCN1c1ncc(C(F)(F)F)cc1F`, the IC50 at Cytochrome P450 1A2 was > 25 µM; against Cytochrome P450 3A4 [11] it was 13.6 µM; against Cytochrome P450 3A4 [5], > 25 µM; against Cytochrome P450 2C9 it was 4 µM; against Cytochrome P450 2C19 it was 4 µM; in data set [8] it was 0.2 µM. For the same molecule, the IC50 was > 25 µM on Cytochrome P450 2D6 and 0.0316 µM in data set [10]. In addition, in [7], the Kb was 0.02 µM.
